# Screens from PubChem.
# FN deposit inh = fibronectin deposition inhibition; inhibition, % at 12.6 µM; AH1F fibroblasts, Alexa488-fibronectin deposition fluorescence, overnight; 0.086% of 350,000 active;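 active means mean inhibition across replicates of 30% or more, regardless of how many single replicates reach that level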;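 further: positive control wells lacked labelled fibronectin entirely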
#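 Assay system: AH1F fibroblasts / Quantity: 10000 cells per well / Medium: DMEM plus 2% serum, read in PBS / Reagent: labelled fibronectin 24 nM / Dosing: single dose, pinned / Times: 1 h cell attachment, overnight exposure to compound and label / Signal: fluorescence, ex 485 nm, em 525 nm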
# RAD54 branch = blocks human RAD54 Holliday junction branch migration; Q92698; 0.14% of 360,000 active; inhibition, % at 10.4 µM; FAM/BHQ fluorescence; AID 602329;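 active means mean normalized replicate activity at least 40 and at least half of replicates scoring 40 or more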;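 further: 0% = median of neutral control wells and 100% = median of positive control wells; inhibitors cause a drop in the FAM fluorescence signal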
# RAD52 inh = inhibitors of human RAD52 DNA annealing; P43351; recombinant RAD52 DNA annealing, FRET fluorescence; inhibition, % at 18.7 µM; 0.46% of 360,000 active;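 active means every replicate showing at least 50% inhibition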
# Target sequence (P43351 whole entry, looked up): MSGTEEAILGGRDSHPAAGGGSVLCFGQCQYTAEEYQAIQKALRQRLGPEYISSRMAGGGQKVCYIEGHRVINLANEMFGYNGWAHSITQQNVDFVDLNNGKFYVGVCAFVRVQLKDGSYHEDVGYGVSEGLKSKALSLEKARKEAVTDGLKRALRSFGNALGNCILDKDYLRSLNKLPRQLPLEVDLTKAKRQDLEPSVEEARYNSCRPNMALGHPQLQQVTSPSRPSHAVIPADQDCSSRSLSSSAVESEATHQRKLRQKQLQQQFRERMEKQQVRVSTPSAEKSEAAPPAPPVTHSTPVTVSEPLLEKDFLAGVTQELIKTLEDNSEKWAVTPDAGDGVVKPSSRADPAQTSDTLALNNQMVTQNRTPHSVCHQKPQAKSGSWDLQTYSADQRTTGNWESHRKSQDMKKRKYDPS
# AF4-AF9 inh = blocks AF4 peptide binding to human AF9; P42568; AlphaScreen, biotin-AF4 peptide binding to FLAG-AF9; inhibition, % at 10 µM; 0.47% of 350,000 active; AID 651704;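 active means every replicate reaching a set inhibition limit, whatever the replicate mean, cut at about 25% in these data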;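 further: 0% = plate neutral control median and 100% = total signal loss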
# NSD2 HMT inh = inhibitors of human histone methyltransferase NSD2. 0.54% of 310,000 active. inhibition, % at 12.5 µM. NSD2 peptide methylation, AlphaScreen, 120 min; in the data active means inhibition above about 50%
# N-glyco inh = N-linked glycosylation inhibition | D54 ERlucT glycosylation luciferase reporter, 24 h; percent of 100 nM tunicamycin response | reporter increase, % at 12.5 µM | 0.23% of 360,000 active | AID 588692;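 active means mean luciferase reporter signal, scaled so untreated is 0 and the glycosylation-blocking control 100, at or above a set limit in every replicate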;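 further: luciferase carries N-glycosylation sites so blocking glycosylation raises the light; 0% = median of neutral control wells and 100% = median of 100 nM tunicamycin wells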
# * marks the source's active call; other numbers are inactive results; . = no result given; + = active, no number; ! = not confirmed by another sample. The list is not random: actives were taken first. Their share in the collection is about 1.2%.
SMILES,FN deposit inh,RAD54 branch,RAD52 inh,AF4-AF9 inh,NSD2 HMT inh,N-glyco inh
CN1CCCCN2[C@H](CO)[C@@H](c3ccc(/C=C/c4ccccc4)cc3)[C@H]2C1,.,8,53*,10,.,.
COc1ccc(C#Cc2ccc([C@@H]3[C@H](CO)N4CCCCN(Cc5ccccc5F)C[C@@H]34)cc2)cc1,.,18,41,31*,.,.
COc1ccc(NC(=O)Nc2ccc3c(c2)C(=O)N([C@@H](C)CO)C[C@H](C)[C@H](CN(C)S(=O)(=O)c2cn(C)cn2)OCCCC[C@@H](C)O3)cc1,.,1,.,.,.,.
COc1cc(-c2ccc(Nc3ccccc3C(=O)O)c(OC)c2)ccc1Nc1ccccc1C(=O)O,-9,-34,-18,9,80*,-8
CCC(=O)N1CC2(CN(Cc3ccc(Cl)cc3)C2)c2c(n(C)c3cc(OC)ccc23)[C@H]1CO,.,.,-8,29*,.,.
COCC#Cc1cnc2c(c1)C(=O)N([C@H](C)CO)C[C@@H](C)[C@H](CN(C)C(=O)c1cccnc1)O2,4,1,-7,-4,.,.
O=C(Nc1ccccc1)NC1(c2cn(CC(=O)N3CCN(c4ccccc4)CC3)nn2)CCCCC1,.,-8,8,-5,.,.
O=C(CCNS(=O)(=O)c1cccc2nonc12)NC1CCCc2ccccc21 (centres undefined),36*,6,.,.,-1,-3
CCOc1ccccc1NC(=O)C(C)N1C(=O)c2ccccc2S1(=O)=O (centres undefined),1,.,5,29*,-1,3
O=C(C1CCC1)N1C[C@@H]2[C@H](c3ccccc31)[C@H](CO)N2C(=O)Nc1cccc(F)c1,-6,-7,-7,35*,.,.
CCOC(=O)c1[nH]c(C)c(C(=O)Nc2cc(OC)ccc2OC)c1C,.,12,.,.,0,35*
CC(=O)Nc1sc(C)c(C)c1C(=O)OCC(=O)Nc1ccccc1,3,-4,-2,-1,-5,85*
COc1cc(F)ccc1-c1csc(C(NC(C)=O)c2cccc(F)c2)n1 (centres undefined),-4,7,-4,-1,12,58*
COc1ccc(/C=N\NC(=O)c2cc(O)c(O)c(O)c2)cc1COc1ccc(C(=O)OCC(C)C)cc1,8,1,-14,54*,9,1
C[C@@H]1CN([C@H](C)CO)S(=O)(=O)c2ccc(-c3cccc(F)c3)cc2O[C@@H]1CN(C)CC1CC1,2,14,3,3,.,.
CCC(=O)N1CC(=O)N2[C@H](C1)[C@H](c1ccc(C#Cc3cccnc3)cc1)[C@@H]2CO,.,.,9,-12,.,.
COc1ccccc1Nc1ccc2c(O)cc(S(=O)(=O)O)cc2c1,18,-12,-50,-24,110*,-2
Cn1cnc(CCNC(=O)C[C@@H]2CC[C@H]3[C@@H](COC[C@@H](O)CN3C(=O)C3CC3)O2)c1,-12,-5,-2,-1,.,.
Cc1cc(OCC(=O)NC(C)(C)C)ccc1Cl,5,13,2,-4,-2,0
COc1cc(C(=O)NC2CCN(C)CC2)ccc1Nc1ncc2c(n1)N(Cc1ccccc1)CCC(=O)N2C,13,31,70*,14,.,105*
CC(C)NC(=O)N(C)C[C@@H]1Oc2ccc(NS(C)(=O)=O)cc2C(=O)N([C@H](C)CO)C[C@H]1C,-16,-4,15,-11,.,.
C[C@H]1CN([C@@H](C)CO)C(=O)c2cc(-c3cccc(C#N)c3)cnc2O[C@H]1CN(C)Cc1ccc(F)cc1,.,.,.,1,.,.
Cc1cc(C)c(S(=O)(=O)N2CCCOC2CNC(=O)C(=O)NCc2cccnc2)c(C)c1 (centres undefined),0,.,-7,-3,0,-1
COC(=O)C[C@H]1C[C@@H]2c3cc(NC(=O)c4cccnc4)ccc3O[C@@H]2[C@H](CO)O1,-17,7,18,-1,.,.
C[C@@H](C(=O)NC1CCN(Cc2ccccc2)CC1)N1C(=O)N2CCc3c([nH]c4ccccc34)[C@@]2(C)C1=O,.,-6,-2,15,.,-5
SMILES,FN deposit inh,RAD54 branch,RAD52 inh,AF4-AF9 inh,NSD2 HMT inh,N-glyco inh
O=C(NCc1ccccc1Cl)c1cccc2c1C(=O)c1ccc(-c3ccc(OC(F)(F)F)cc3)cc1S2(=O)=O,.,5,.,.,.,304*
C=CCn1c(C)csc1=Nc1ccccc1C,4,-8,-2,27*,10,2
CCCn1c(SCC(=O)N2c3ccccc3Sc3ccccc32)nc2c1c(=O)n(C)c(=O)n2C,+,-10,.,.,1,-5
Cc1ccc(F)c([C@H]2C3C=CCC(c4ccccc4)C3C(=O)N2Cc2ccccc2)c1 (some centres undefined),-8,-1,-16,50*,.,0
Cc1noc(C)c1NC(=O)Nc1ccc2c(c1)C(=O)N([C@@H](C)CO)C[C@@H](C)[C@@H](CN(C)CC1CC1)OCCCC[C@@H](C)O2,.,6,6,-1,.,.
C[C@@H]1CN([C@@H](C)CO)S(=O)(=O)c2ccc(-c3cccnc3)cc2O[C@H]1CN(C)C(=O)NC1CCCC1,-9,-6,3,1,.,.
C/C=C/c1ccc([C@H]2[C@@H](CN(C)C(C)=O)N(C(=O)NCCC)[C@H]2CO)cc1,-12,-1,2,-1,.,.
N#CC(=C1C=C(Br)C(=NO)C=C1Cl)c1cccc2ccccc12,-6,10,-13,26*,4,5
C[C@H]1CN([C@@H](C)CO)C(=O)c2cc(NC(=O)C3CC3)ccc2O[C@H]1CN(C)Cc1ccc(C(F)(F)F)cc1,.,-8,13,-1,.,.
COc1ccc(OCC(=O)NCCCn2ccnc2)cc1,-3,.,-10,1,-1,0
CC(=O)c1cccc(-c2ccnc3c2CC(C(=O)NCc2ccc(F)c(F)c2)O3)c1 (centres undefined),0,-5,-40,2,-3,34*
CCN(c1ccccc1)S(=O)(=O)c1ccc(C(=O)NC2CCCCC2)cc1,.,12,-92,3,-10,-3
COc1cccc(CN2C[C@@H]3N[C@H](C2)C3c2ccc(-c3ccccc3OC)cc2)c1 (some centres undefined),-2,.,51*,13,.,.
O=C(O)CSc1cc(NS(=O)(=O)c2ccc(Cl)cc2)c2ccccc2c1O,6,7,-14,-7,137*,9
Cc1cc(C)c2cccc(N)c2n1,-6,-1,0,-3,13,9
Cc1noc(C)c1NC(=O)Nc1ccc2c(c1)C(=O)N([C@@H](C)CO)C[C@H](C)[C@@H](CN(C)Cc1ccccc1)OCCCC[C@H](C)O2,-7,6,3,-4,.,.
O=C(C[C@H]1C=C[C@@H](NS(=O)(=O)c2ccc(F)cc2)[C@@H](CO)O1)NCc1ccncn1,-9,1,-20,-1,.,.
CC1(C)C[C@H](O)[C@]2(CO)[C@H](O)C[C@]3(C)C(=CCC4[C@@]5(C)CC[C@H](O)C(C)(C)C5CC[C@]43C)[C@@H]2C1 (some centres undefined),-11,6,-2,46*,.,-5
CN1C[C@H]2[C@@H](c3ccccc31)[C@H](CO)N2Cc1ccccc1F,.,-9,-17,0,.,.
